One assay concerns the target Adenosine receptor A2a (Rattus norvegicus, UniProt P30543). As to the kind of experiment: Binding affinity for adenosine A2A receptor from rat brain membranes using [3H]CGS-21680.
Assay [1] has as its target T1, Adenosine receptor A1 (Rattus norvegicus) (UniProt P25099).
T1 sequence (whole entry): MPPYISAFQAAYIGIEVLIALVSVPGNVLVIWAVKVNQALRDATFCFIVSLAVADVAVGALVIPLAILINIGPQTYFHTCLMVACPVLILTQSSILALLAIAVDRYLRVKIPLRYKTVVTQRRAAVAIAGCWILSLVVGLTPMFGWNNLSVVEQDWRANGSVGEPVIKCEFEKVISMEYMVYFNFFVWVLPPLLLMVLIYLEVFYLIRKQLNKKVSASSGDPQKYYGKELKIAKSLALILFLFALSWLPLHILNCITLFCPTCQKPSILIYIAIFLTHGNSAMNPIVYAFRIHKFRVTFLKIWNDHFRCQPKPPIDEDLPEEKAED
The assay is described as follows: Inhibition of [3H]PIA binding to Adenosine A1 receptor in rat brain membranes at 100 uM. The following applies: 250 uM, in the assay text read “250 uM” for “100 uM”. Format: cell membranes. In short, it runs like this: (§1)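 Rat brain membranes labelled with 1 nM [3H]-N6-[(R)-phenylisopropyl]adenosine for A1 sites. Nonspecific binding was defined with 10 μM 2-chloroadenosine. The value is percent inhibition of specific binding at the highest concentration tested, which was sometimes limited by solubility.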

The target in another assay is T2, Adenosine receptor A1 (Rattus norvegicus, UniProt P25099).
T2 sequence (P25099 whole entry): T1 sequence (whole entry)
As to the kind of experiment: Binding affinity for adenosine A1 receptor from rat brain membranes using [3H]PIA as radioligand.

Assay [2] deals with Adenosine receptor A2a (Rattus norvegicus) (UniProt P30543). The assay is described as follows: Inhibition of [3H]-CGS- 21680 binding to Adenosine A2A receptor in rat brain membranes at 100 uM. Format: cell membranes. Summed up:
(§2)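 Rat striatal membranes incubated with 4 nM [3H]CGS 21680 as the A2a radioligand. Nonspecific binding was defined with 20 μM 2-chloroadenosine. The value is percent inhibition of specific binding at the highest concentration tested, which was sometimes limited by solubility.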

Assay [3] shares this target. As to the kind of experiment: Inhibition of [3H]-CGS- 21680 binding to Adenosine A2A receptor in rat brain membranes at 250 uM. Format: cell membranes. Summed up:
as §2

In assay [4] the target is T1, Adenosine receptor A1 (Rattus norvegicus). As to the kind of experiment: Inhibition of [3H]PIA binding to A1 adenosine receptor in rat brain membranes at 250 uM. Format: cell membranes. Summed up:
as §1

In assay [5] the target is Adenosine receptor A2a (Rattus norvegicus) (UniProt P30543). As to the kind of experiment: Inhibition of [3H]-CGS- 21680 binding to Adenosine A2A receptor in rat brain membranes at 20 uM. Format: cell membranes. Summed up:
as §2

Assay [6] has the same target. The assay is described as follows: Inhibition of [3H]-CGS- 21680 binding to Adenosine A2A receptor in rat brain membranes at […]. Type of assay: cell membranes. In short, it runs like this: as §2

Chain of Adenosine receptor A2a (Rattus norvegicus) (P30543 whole entry): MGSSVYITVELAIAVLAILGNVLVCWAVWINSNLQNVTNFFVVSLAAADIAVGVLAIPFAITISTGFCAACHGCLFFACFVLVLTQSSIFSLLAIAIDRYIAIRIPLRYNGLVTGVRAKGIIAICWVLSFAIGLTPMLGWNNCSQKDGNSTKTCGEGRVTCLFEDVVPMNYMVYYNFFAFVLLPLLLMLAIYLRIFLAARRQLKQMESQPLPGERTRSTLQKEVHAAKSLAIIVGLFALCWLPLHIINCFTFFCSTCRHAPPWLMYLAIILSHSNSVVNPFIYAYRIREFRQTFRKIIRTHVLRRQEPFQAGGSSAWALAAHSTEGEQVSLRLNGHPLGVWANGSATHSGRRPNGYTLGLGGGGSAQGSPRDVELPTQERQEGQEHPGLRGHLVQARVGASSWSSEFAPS
Chain of Adenosine receptor A2a (P30543 whole entry): as above

In the case of `C=CCn1c(=O)c2c(nc(-c3ccc(S(=O)(=O)O)cc3)n2C)n(C)c1=O`, affinity on Adenosine receptor A2a was put at a Ki of 27 µM. Besides, the inhibition (as a rule, the relative decrease from the control value, in per cent) in assay [1] is 35%.

Regarding `Cn1c(=O)c2c(nc(/C=C/C(=O)O)n2C)n(C)c1=O`, the affinity on Adenosine receptor A2a corresponds to a Ki of 42 µM. In addition, in assay [1], the inhibition is 3%.

As to `Cn1c(=O)c2c(nc(C3CCC3)n2C)n(C)c1=O`, the Ki – broadly, the equilibrium dissociation constant of an inhibitor or competing ligand from its target – on Adenosine receptor A2a was 19 µM; on Adenosine receptor A1 it was 30 µM.

The compound `CCCn1c(=O)c2nc(-c3ccc(S(N)(=O)=O)cc3)[nH]c2n(CCC)c1=O` showed a Ki at Adenosine receptor A2a of 0.075 µM.

On to `Cn1c(=O)c2nc(C3CCC3)[nH]c2n(C)c1=O`, for which the figures for the Ki on Adenosine receptor A2a and on Adenosine receptor A1 were 2.8 µM and 0.19 µM, respectively.

In the case of `C=CCn1c(=O)c2c(nc(-c3ccccc3)n2CC=C)n(C)c1=O`, the Ki on Adenosine receptor A2a came to 7.7 µM; on Adenosine receptor A1 it was 0.66 µM.

Consider `Cn1c(=O)c2[nH]c(Br)nc2n(C)c1=O` [PAMABROM], for which, in assay [2], the inhibition turned out to be 36%. On Adenosine receptor A1, this compound registered a Ki of 10.2 µM.

For the compound `Cn1c(=O)c2[nH]c(-c3ccc(C(F)(F)F)cc3)nc2n(C)c1=O`, the figures for the Ki at Adenosine receptor A2a and on Adenosine receptor A1 were 0.21 µM and 0.15 µM, respectively.

On to `C=CCn1c(-c2ccc(C(F)(F)F)cc2)nc2c1c(=O)n(CCC)c(=O)n2CCC`, for which the results for the Ki at Adenosine receptor A2a and on Adenosine receptor A1 were 4.2 µM and 2.9 µM, respectively.

In the case of `Cn1c(-c2ccc(S(N)(=O)=O)cc2)nc2c1c(=O)[nH]c(=O)n2C`, the inhibition was found to be 33% in assay [1] and 42% in assay [3].

At Adenosine receptor A2a, `CCCn1c(=O)c2nc[nH]c2n(CCC)c1=O` returned a Ki of 2.6 µM. That is a single-digit micromolar value.

Regarding `Cc1nc2c(=O)n(C)c(=O)n(C)c2[nH]1`, the Ki at Adenosine receptor A1 amounted to 8.8 µM. Moreover, the inhibition in assay [3] came out at 34%.

With `CC(C)Cn1c(=O)n(C)c(=O)c2[nH]cnc21` [ISOBUTYLMETHYLXANTHINE], the affinity at Adenosine receptor A2a corresponds to a Ki of 5.8 µM.

Compound `Cn1c(-c2ccccc2)nc2c1c(=O)[nH]c(=O)n2C` registered a Ki on Adenosine receptor A2a of 12 µM.

Regarding `Cc1nc2c(c(=O)n(C)c(=O)n2C)n1C`, the Ki on Adenosine receptor A2a was 7.6 µM; at Adenosine receptor A1, 4.9 µM.

`Cn1c(=O)c2c(nc(C(F)(F)F)n2C)n(C)c1=O`: the affinity on Adenosine receptor A2a, expressed as Ki, was 29 µM. In assay [1], the inhibition came out at 8%.

Regarding `Cn1c(=O)c2c(nc(-c3ccccc3)n2C)n(C)c1=O`, the affinity at Adenosine receptor A2a corresponds to a Ki of 16 µM.

Consider `Cn1c(=O)c2c(nc(Br)n2C)n(C)c1=O`, for which the figures for the inhibitory constant (Ki) at Adenosine receptor A2a and at Adenosine receptor A1 were 12 µM and 49 µM, respectively.

`CCC/C=C/c1nc2c(=O)n(C)c(=O)n(C)c2[nH]1`: the Ki at Adenosine receptor A2a is 0.44 µM; at Adenosine receptor A1, 0.38 µM.

`Cn1c(=O)c2c(nc(-c3ccc(S(=O)(=O)O)cc3)n2C)n(C)c1=O`: the Ki on Adenosine receptor A2a is 20 µM. In assay [1], this compound returned an inhibition of 3.3%.

On to `CCCn1c(=O)c2[nH]c(-c3ccc(S(=O)(=O)O)cc3)nc2n(CCC)c1=O`, for which affinity at Adenosine receptor A2a was put at a Ki of 0.79 µM. That is a sub-micromolar value.

Turning to `CCCn1c(=O)c2nc(-c3ccc(C(F)(F)F)cc3)[nH]c2n(CCC)c1=O`, the Ki on Adenosine receptor A2a was determined as 0.042 µM; on Adenosine receptor A1 it was 0.0075 µM.

Regarding `C=CCn1c(=O)c2c(nc(-c3ccccc3)n2C)n(C)c1=O`, the inhibitory constant (Ki) on Adenosine receptor A2a amounted to 12 µM; on Adenosine receptor A1, 9 µM.

Regarding `Cn1c(=O)c2[nH]c(-c3ccccc3)nc2n(C)c1=O` [8-PHENYL THEOPHYLLINE], on Adenosine receptor A2a, the Ki is 0.97 µM.

In the case of `Cn1c(=O)c2c(nc(/C=C/C(=O)OC(C)(C)C)n2C)n(C)c1=O`, the Ki was 0.61 µM on Adenosine receptor A2a and 12 µM on Adenosine receptor A1.

In the case of `Cn1c(-c2ccc(S(=O)(=O)O)cc2)nc2c1c(=O)[nH]c(=O)n2C`, the inhibition in assay [1] amounted to 1.8%; in assay [3], 0%.

In assay [2], `CC(C)Cn1c(=O)n(C)c(=O)c2[nH]c(Br)nc21` registered an inhibition of 10%. This compound registered a Ki at Adenosine receptor A1 of 65 µM.

At Adenosine receptor A1, `CCC/C=C/c1nc2c(c(=O)n(C)c(=O)n2C)n1C` showed a Ki of 9.1 µM.

Turning to `Cn1c(=O)c2nc(C(F)(F)F)[nH]c2n(C)c1=O`, the inhibition in assay [4] and in assay [3] was 0% throughout.

In the case of `CCCn1c(=O)c2nc(C(F)(F)F)[nH]c2n(CCC)c1=O`, the figures for the inhibition in assay [1] and in assay [5] were 4.5% and 4.3%, respectively.

Take `CCCn1c(=O)c2nc(C)[nH]c2n(CCC)c1=O`: the figures for the Ki at Adenosine receptor A2a and on Adenosine receptor A1 were 2.8 µM and 0.6 µM, respectively.

For the compound `Cn1c(=O)c2[nH]c(Cl)nc2n(C)c1=O`, the values for the inhibition in assay [1] and in assay [2] were 39% and 34%, respectively.

`CCCn1c(=O)c2[nH]c(-c3ccccc3)nc2n(CCC)c1=O` came in with a Ki at Adenosine receptor A2a of 0.14 µM. That is a sub-micromolar value.

Consider `C=CCn1c(=O)c2c(nc(-c3ccc(C(F)(F)F)cc3)n2C)n(C)c1=O`, for which the results for the Ki at Adenosine receptor A2a and on Adenosine receptor A1 were 11 µM and 5.7 µM, respectively.

Regarding `Cn1c(=O)c2c(nc(-c3ccc(C(F)(F)F)cc3)n2C)n(C)c1=O`, the Ki at Adenosine receptor A2a amounted to 16 µM; at Adenosine receptor A1, 17 µM.

For `Cn1c(-c2ccc(C(F)(F)F)cc2)nc2c1c(=O)[nH]c(=O)n2C`, the affinity on Adenosine receptor A1 corresponds to a Ki of 3.7 µM. The compound further returned an inhibition in assay [6] of 10%.

Compound `Cn1c(=O)c2[nH]c(-c3ccc(S(=O)(=O)O)cc3)nc2n(C)c1=O` registered a Ki at Adenosine receptor A2a of 5.8 µM.

Values taken from ChEMBL document CHEMBL1126793, “Effect of trifluoromethyl and other substituents on activity of xanthines at adenosine receptors” (J Med Chem, 1993).
